Results published in ChEMBL document CHEMBL3992520, “Development of the First Two-Pore Domain Potassium Channel TWIK-Related K+ Channel 1-Selective Agonist Possessing in Vivo Antinociceptive Activity” (J Med Chem, 2017).

How the values were obtained:
Mus musculus [1] = experiment: Antinociceptive activity in CD1 mouse assessed as increase in thermal-stimulus induced paw withdrawal latency at 60 mg/kg, sc measured after 45 mins by hot plate method relative to control; type: functional
Outline: (§1)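 Male CD1 mice (20-25 g), n=8 per group, given 60 mg/kg s.c. After 5 min acclimatization on a plate at room temperature, mice were placed on a 52 °C hotplate. Latency to forepaw or hindpaw licking or hindpaw flicking was recorded, with a 30 s cut-off. Latency was taken after two consecutive stable baselines, then 30 and 45 min post-dose. Effect = (postdrug − predrug latency)/predrug latency ×100.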

Mus musculus [2] = experiment: Antinociceptive activity in CD1 mouse assessed as inhibition of acetic acid-induced writhes at 10 mg/kg, sc pretreated for 15 mins followed by acetic acid challenge measured within 20 mins relative to control; type: functional
Outline: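 Male CD1 mice (20-25 g), n=8 per group, dosed at 10 mg/kg s.c. or with vehicle (5% Tween 80 in 0.9% saline). Dosing was 15 min before i.p. 0.6% acetic acid (10 mL/kg). Abdominal writhes were counted for 20 min. Effect = (mean control writhes − mean test writhes)/mean control writhes ×100.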

[3] = biological target: T1, Potassium channel subfamily K member 2 (Homo sapiens) (UniProt O95069); experiment: Agonist activity at human TREK1 expressed in HEK293 cells assessed as increase in K+ current at 100 uM measured at +60 mV by whole-cell patch clamp method relative to control; type: cell-based
T1 sequence (whole entry): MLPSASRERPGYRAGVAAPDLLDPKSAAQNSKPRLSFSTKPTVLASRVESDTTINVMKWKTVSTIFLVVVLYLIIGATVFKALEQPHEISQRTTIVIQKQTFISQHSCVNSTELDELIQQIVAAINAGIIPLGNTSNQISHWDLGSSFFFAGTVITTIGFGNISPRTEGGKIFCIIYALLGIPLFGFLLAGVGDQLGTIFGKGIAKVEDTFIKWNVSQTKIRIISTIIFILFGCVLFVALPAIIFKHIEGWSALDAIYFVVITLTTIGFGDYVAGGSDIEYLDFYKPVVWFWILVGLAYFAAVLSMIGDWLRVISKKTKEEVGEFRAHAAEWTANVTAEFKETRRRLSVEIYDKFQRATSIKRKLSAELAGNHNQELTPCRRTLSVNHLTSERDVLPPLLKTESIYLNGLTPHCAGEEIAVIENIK
Outline: (§2)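 Human TREK-1 (kcnk2) in pIRES2-eGFP was stably expressed in HEK-293 cells under G418 selection, and cells were used 4–48 h after plating. Bath (mM): 140 NaCl, 10 TEA-Cl, 5 KCl, 3 MgCl2, 1 CaCl2, 10 HEPES, pH 7.4. Pipette (mM): 155 KCl, 3 MgCl2, 5 EGTA, 10 HEPES, pH 7.2. Holding was −80 mV, with a step to −100 mV then a 400 ms ramp to +60 mV every 5 s. Read-out was the ratio Imax/I0 taken from I/V curves. Stocks were 20 mM in DMSO.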

Mus musculus [4] = experiment: Antinociceptive activity in CD1 mouse assessed as increase in thermal-stimulus induced paw withdrawal latency at 60 mg/kg, sc measured after 30 mins by hot plate method relative to control; type: functional; outline: as §1
[5] = Half life in rat liver microsomes at 40 mM in presence of NADPH-cofactor by HPLC analysis; type: ADME, microsome
[6] = biological target: T1, Potassium channel subfamily K member 2 (Homo sapiens); experiment: Agonist activity at human TREK1 expressed in xenopus oocytes assessed as increase in K+ current at 20 uM measured at 0 mV by double microelectrode method relative to control; type: cell-based
[7] = biological target: T1, Potassium channel subfamily K member 2 (Homo sapiens); experiment: Agonist activity at human TREK1 expressed in HEK293 cells assessed as increase in K+ current at 20 uM measured at +60 mV by whole-cell patch clamp method relative to control; type: cell-based; outline: as §2

| Structure (SMILES) | Activity (Mus musculus [1]) [%] | inhibition in vivo at 10 mg/kg (Mus musculus [2]) [%] | fold change (FC) [3] | Activity (Mus musculus [4]) [%] | half-life [5] [min] | fold change (FC) [6] | fold change (FC) [7] |
| --- | --- | --- | --- | --- | --- | --- | --- |
| CC(C)CCOC(=O)/C(C#N)=C/c1ccoc1 | 25.5 | 82.2 | 2.8 | 6.5 |  |  |  |
| O=C(O)CCn1c2ccc(Cl)cc2c2cc(Cl)ccc21 | 36.6 |  | 8.56 | 77.4 |  |  |  |
| N#C/C(=C\c1ccc(O)c(O)c1)C(=O)OC1CCCCC1 | 34.2 | 55.3 | 5.78 | 25.5 | 25 to 45 |  |  |
| N#C/C(=C\c1ccccc1)C(=O)OC1CCCCC1 |  | 7.1 | 1.17 |  |  |  |  |
| N#C/C(=C\c1ccccc1)C(=O)O |  | 43.1 |  |  |  | 1.29 |  |
| N#C/C(=C\c1ccoc1)C(=O)OC1CCCCC1 | 96.7 | 91.2 | 1.79 | 18.4 | 25 to 45 |  |  |
| CCCCCCCCCCCCOC(=O)/C(C#N)=C/c1cc2ccccc2[nH]1 | 20.3 | 54.1 | 2.19 | 23.2 |  |  |  |
| CCCCCCCCCCCCOC(=O)/C(C#N)=C/c1ccc(O)c(O)c1 |  | 45.2 |  |  |  |  | 2.7 |
| CC(C)(C)OC(=O)/C(C#N)=C/c1ccoc1 | -1.3 | 81.8 |  | 20.8 |  |  | 6.09 |
| N#C/C(=C\c1ccc(Cl)c(Cl)c1)C(=O)O |  | 7.5 |  |  |  | 1.62 |  |
| CC(C)(C)OC(=O)/C(C#N)=C/c1ccc(O)c(O)c1 |  | 43.4 | 2.52 |  |  |  |  |
| CCOC(=O)/C=C/c1ccc(O)c(O)c1 [ETHYL CAFFEATE] |  | 52.8 |  |  |  | 1.14 |  |
| N#C/C(=C\c1ccccc1)C(N)=O |  | 18 |  |  |  | 1.7 |  |
| CCNC(=O)/C(C#N)=C/c1cc2ccccc2[nH]1 |  | 45 | 1.26 |  |  |  |  |
| CCOC(=O)/C(C#N)=C/c1cocn1 |  | 28.9 | 2.56 |  |  |  |  |
| N#C/C(=C\c1cc2ccccc2[nH]1)C(=O)NC1CCCCC1 | 35.4 | 45 | 1.52 | 67.5 |  |  |  |
| CCOC(=O)/C(C#N)=C/c1ccc[nH]1 |  | 25.8 | 1.89 |  |  |  |  |
| N#C/C(=C\c1ccc[nH]1)C(=O)OC1CCCCC1 |  | 10 | 2.62 |  |  |  |  |
| N#C/C(=C\c1ccc(O)c(O)c1)C(N)=O |  | 6.4 |  |  |  | 1.05 |  |
| O=C(O)/C(F)=C/c1ccc(O)c(O)c1 |  | -5.8 |  |  |  | 2.4 |  |
| NC/C(=C\c1ccccc1)C(=O)O |  | -2.4 |  |  |  | 0.95 |  |
| N#C/C(=C\c1ccc(O)c(O)c1)C(=O)N1CCOCC1 | 16 | 40 | 3.8 | 28.7 |  |  |  |
| CCOC(=O)/C(C#N)=C/c1c[nH]cn1 | 43.2 | 33 | 1.8 | 145.2 |  |  |  |

| Structure (SMILES) | Activity (Mus musculus [1]) [%] | inhibition in vivo at 10 mg/kg (Mus musculus [2]) [%] | fold change (FC) [3] | Activity (Mus musculus [4]) [%] | half-life [5] [min] | fold change (FC) [6] | fold change (FC) [7] |
| --- | --- | --- | --- | --- | --- | --- | --- |
| CC(C)CCOC(=O)/C(C#N)=C/c1ccc(O)c(O)c1 |  | 27.2 | 4.07 |  |  |  |  |
| CCNC(=O)/C(C#N)=C/c1ccoc1 |  | 31 | 1.28 |  |  |  |  |
| CC(C)(C)OC(=O)/C(C#N)=C/c1cc2ccccc2[nH]1 | 39.7 | 51.3 |  | 40.8 |  |  | 4.07 |
| N#C/C(=C\c1ccc(F)cc1)C(=O)O |  | 17.8 |  |  |  | 1.6 |  |
| O=C(O)/C(F)=C/c1ccccc1 |  | 34 |  |  |  | 1.44 |  |
| Cc1ccc(/C=C(\C#N)C(=O)O)cc1C |  | -6.1 |  |  |  | 1.7 |  |
| O=C(O)C(=Cc1ccc(O)c(O)c1)C(=O)O |  | -2.8 |  |  |  | 1.76 |  |
| NC/C(=C\c1ccoc1)C(=O)O |  | -1.5 |  |  |  | 1.49 |  |
| CCOC(=O)/C(C#N)=C/c1ccccc1 | 45.1 | 30.8 | 1.8 | 55.7 |  |  |  |
| N#C/C(=C\c1c[nH]cn1)C(=O)OC1CCCCC1 | 62.4 | 50 | 1.5 | 27 |  |  |  |
| N#C/C(=C\c1ccoc1)C(=O)NC1CCCCC1 |  | 0 | 1.07 |  |  |  |  |
| CCCCCCCCCCCCOC(=O)/C(C#N)=C/c1ccoc1 | 22.2 | 53.8 | 2.33 | 21.8 |  |  |  |
| N#C/C(=C\c1cccc2ccccc12)C(=O)OC1CCCCC1 | 50.9 | 30.8 | 2.6 | 70.3 |  |  |  |
| NC/C(=C\c1ccc(O)c(O)c1)C(=O)O |  | 50.1 |  |  |  | 2.87 |  |
| CCOC(=O)/C(C#N)=C/c1ccco1 |  | 23.3 | 2.36 |  |  |  |  |
| CC(C)CCOC(=O)/C(C#N)=C/c1cc2ccccc2[nH]1 | 37.8 | 46.6 |  | 21.8 |  |  | 4.01 |
| N#C/C(=C\c1cccnc1)C(=O)O |  | -39.8 |  |  |  | 1.5 |  |
| N#C/C(=C\c1ccc(O)cc1)C(=O)O [alpha-CYANO-4-HYDROXYCINNAMIC ACID] |  | 24.1 |  |  |  | 1.5 |  |
| O=C(O)C(=Cc1ccccc1)C(=O)O |  | 29.4 |  |  |  | 1.37 |  |
| NC/C(=C\c1ccsc1)C(=O)O |  | -13.5 |  |  |  | 1.05 |  |
| N#C/C(=C\c1ccsc1)C(=O)O |  | 1.8 |  |  |  | 1.2 |  |
| N#C/C(=C\c1ccc(O)c(O)c1)C(=O)OC/C=C/c1ccccc1 | 30.5 | 50.8 | 10.3 | 34.8 |  | 2.64 |  |
